ChEMBL document CHEMBL1152353, “Pyrimido[5,4-e][1,2,4]triazine-5,7(1H,6H)-dione derivatives as novel small molecule chaperone amplifiers” (Bioorg Med Chem Lett, 2009)
The source made the active and inactive calls. The calls are words filed in the database; no cut-off is given here.

Key:
[1] = target: T1, Heat shock factor protein 1 (Homo sapiens) (UniProt Q00613); test: Amplification of HSF1 transcriptional activity in human HeLa cells assessed as granule formation pretreated for 3 hrs by immunocytochemical staining; type: cell-based
T1 sequence (whole entry): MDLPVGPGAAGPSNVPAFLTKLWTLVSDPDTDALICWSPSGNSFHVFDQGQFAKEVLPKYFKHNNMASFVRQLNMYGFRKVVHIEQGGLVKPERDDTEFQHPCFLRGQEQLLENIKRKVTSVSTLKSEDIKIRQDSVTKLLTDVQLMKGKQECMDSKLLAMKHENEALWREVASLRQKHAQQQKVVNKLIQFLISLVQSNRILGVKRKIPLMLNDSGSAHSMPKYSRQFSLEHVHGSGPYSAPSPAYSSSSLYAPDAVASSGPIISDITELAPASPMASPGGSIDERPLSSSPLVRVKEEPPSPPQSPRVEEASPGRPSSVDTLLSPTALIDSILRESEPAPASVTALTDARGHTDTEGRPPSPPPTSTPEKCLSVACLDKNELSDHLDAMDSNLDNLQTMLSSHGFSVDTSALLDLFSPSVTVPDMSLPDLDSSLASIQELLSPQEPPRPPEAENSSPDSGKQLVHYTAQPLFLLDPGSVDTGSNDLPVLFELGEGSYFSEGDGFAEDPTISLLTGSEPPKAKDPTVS
In short: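 HeLa cells pretreated with compound 1 h, then mild heat shock 41 °C for 2 h, no recovery; control arm pretreated 3 h at 37 °C without heat shock. Compound diluted 200-fold, 0.3 to 80 µM range.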

[2] = test system: SK-N-SH; test: Cytoprotection against rotenone stress-induced toxicity in human SK-N-SH cells at 1.25 uM after 48 hrs by MTS assay; type: functional
In short: (§1)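 SK-N-SH neuroblastoma cells (within passage 6) seeded in DMEM with 0.1% FBS for 18 h, then fresh medium with 200 nM rotenone (final) plus compound, 0.019 to 10 µM. Incubated 48 h, then MTS viability read. Cytoprotection expressed as viability increase over the rotenone DMSO control; EC50 = concentration giving half-maximal protection. Data averaged over multiple tests.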

[3] = test system: SK-N-SH; test: Cytoprotection against rotenone stress-induced toxicity in human SK-N-SH cells assessed as increase in cell viability after 48 hrs by MTS assay relative to control; type: functional; design: concentration or dose not given beside the values; in short: as §1
[4] = Cytotoxicity against human HeLa cells after 72 hrs by MTS assay; type: cell-based; conditions: HeLa cells
In short: (§2)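 HeLa (8000 cells/well) or SK-N-SH (14,000 cells/well) cells seeded in DMEM with 10% FBS for 18 h. Compound added at 1:200 dilution, final 0.3 to 80 µM, 0.5% v/v DMSO. Exposure 72 h, then MTS/PMS for 4 h, SDS to 1.4% w/v, absorbance at 492 nm. CC50 = concentration giving half-maximal cytotoxicity.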

[5] = Cytotoxicity against human SK-N-SH cells after 72 hrs by MTS assay; type: cell-based; in short: as §2
[6] = test system: SK-N-SH; test: Cytoprotection against rotenone stress-induced toxicity in human SK-N-SH cells after 48 hrs by MTS assay; type: functional, cell-based; in short: as §1
[7] = target: T2, Heat shock factor protein 1 (Homo sapiens, UniProt Q00613); test: Amplification of HSF1 transcriptional activity in human heat shock-induced HeLa cells assessed as granule formation treated 1 hr before heat shock challenge measured after 2 hrs without recovery time by immunocytochemical staining; type: cell-based
T2 sequence (Q00613 whole entry): T1 sequence (whole entry)
In short: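 HeLa cells given compound 1 h before mild heat shock at 41 °C for 2 h, no recovery; compound diluted 200-fold, 0.3 to 80 µM. Unstressed control plates kept at 37 °C for 3 h. HSF1 immunocytochemical staining, imaged at 10×.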

[8] = test system: SH-SY5Y; test: Cytoprotection against oxygen-glucose deprivation-induced cytotoxicity in human SH-SY5Y cells at 0.5 uM after 28 hrs by MTS assay; type: functional
In short: (§3)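 SH-SY5Y cells plated on collagen I-coated wells, grown 16–24 h in complete medium, washed twice in deoxygenated glucose- and serum-free medium; compound added within 1 h before OGD. Chambers flushed with 95% N₂/5% CO₂, residual O₂ <1%, held at 37 °C for 28 h. MTS viability; cytoprotection = (MTS_compound − MTS_DMSO)/MTS_DMSO × 100% versus OGD DMSO control.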

[9] = test system: SH-SY5Y; test: Cytoprotection against oxygen-glucose deprivation-induced cytotoxicity in human SH-SY5Y cells at 1 uM after 28 hrs by MTS assay; type: functional; in short: as §3
[10] = test system: SH-SY5Y; test: Cytoprotection against oxygen-glucose deprivation-induced cytotoxicity in human SH-SY5Y cells at 2.5 uM after 28 hrs by MTS assay; type: functional; in short: as §3
[11] = test system: SK-N-SH; test: Cytoprotection against rotenone stress-induced toxicity in human SK-N-SH cells at 0.16 uM after 48 hrs by MTS assay; type: functional
In short: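 SK-N-SH cells (within passage 6) seeded in DMEM with 0.1% FBS for 18 h, then fresh medium with rotenone (final 200 nM) plus compound (range from 0.019 up to 10). Incubated 48 h, viability by MTS; cytoprotection as viability increase over DMSO-plus-rotenone control.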

[12] = Homo sapiens, SK-N-SH, 48 h, read-out: EC50

Structure (SMILES)	Activity [1]	Activity [2]	Activity [3]	CC50 at 72 h [4]	CC50 at 72 h [5]	EC50 [6, 12]	EC50 [7]	EC50 ([6]; sk-n-sh)	Activity [8]	Activity [9]	Activity [10]	Activity [11]
CCn1nc(-c2ccc(C)o2)[n+]([O-])c2c(=O)n(C)c(=O)nc1-2	inactive	56%	56%	9.8 µM	3.3 µM	–	–	–	–	–	–	–
CCn1nc(-c2ccc[nH]2)nc2c(=O)n(C)c(=O)nc1-2	inactive	–	44%	10.7 µM	4.3 µM	0.68 µM	–	–	–	–	–	–
CC(C)Cn1nc(-c2nc3ccccc3s2)nc2c(=O)n(C)c(=O)nc1-2	inactive	–	67%	7.9 µM	3.7 µM	0.27 µM	–	–	–	–	–	–
CCCCn1nc(-c2ccc[nH]2)[n+]([O-])c2c(=O)n(C)c(=O)nc1-2	inactive	–	49%	6.3 µM	1.5 µM	0.64 µM	–	–	–	–	–	–
CCCCn1nc(-c2ccccc2)nc2c(=O)n(C)c(=O)nc1-2	inactive	–	58%	18.5 µM	9.8 µM	0.49 µM	–	–	–	–	–	–
Cn1c(=O)nc2[nH]nc(-c3cccs3)nc-2c1=O	–	–	inactive	–	–	–	Not Active	Not Active	–	–	–	–
CCCCn1nc(-c2ccc(C)o2)nc2c(=O)n(C)c(=O)nc1-2	inactive	–	23%	7.8 µM	5.3 µM	0.33 µM	–	–	–	–	–	–
CCn1nc(-c2ccc(C)o2)nc2c(=O)n(C)c(=O)nc1-2	inactive	–	50%	22.3 µM	8.2 µM	1.84 µM	–	–	–	–	–	–
Cn1c(=O)nc2n(Cc3ccccc3)nc(-c3nc4ccccc4s3)nc-2c1=O	inactive	–	27%	7.3 µM	5.6 µM	2.34 µM	–	–	–	–	–	–
CCCCn1nc(-c2nc3ccccc3s2)nc2c(=O)n(C)c(=O)nc1-2	inactive	–	53%	8.7 µM	8.4 µM	0.23 µM	–	–	14%	38%	80%	–
CC1=C(O)C(=O)C=C2C1=CC=C1[C@@]2(C)CC[C@@]2(C)[C@@H]3C[C@](C)(C(=O)O)CC[C@]3(C)CC[C@]12C [CELASTROL]	–	–	24%	3 µM	1.6 µM	–	–	–	8%	18%	-22%	24%
CCn1nc(-c2ccc[nH]2)[n+]([O-])c2c(=O)n(C)c(=O)nc1-2	inactive	–	35%	5.2 µM	1.9 µM	0.17 µM	–	–	–	–	–	–
CCCCn1nc(-c2ccc(C)o2)[n+]([O-])c2c(=O)n(C)c(=O)nc1-2	inactive	49%	49%	9 µM	6.6 µM	–	–	–	–	–	–	–
CCn1nc(-c2cccs2)nc2c(=O)n(C)c(=O)nc1-2	inactive	–	53%	10.5 µM	9.9 µM	0.41 µM	–	–	18%	48%	14%	–
